Here are results for two molecules from ChEMBL document CHEMBL1157635, “Synthesis, radiofluorination, and hypoxia-selective studies of FRAZ: A configurational and positional analogue of the clinical hypoxia marker, [18F]-FAZA” (Bioorg Med Chem, 2010).

The term logP denotes the decadic logarithm of the partition coefficient of the neutral form, usually between octanol and water. A lower logP goes with lower lipophilicity.

The test system of data set [1] is 143B. In words: Toxicity in human 143B cells at < 10 mM assessed as reduction of cell survival after 72 hrs by MTT assay. The data set is classed as cell-based. An outline of the steps:
(§1)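 Exponentially growing cells seeded at 8 × 10² cells/well and pre-incubated 24 h at 37 °C (5% CO2). Compound added in growth medium over 10^-7 to 10^-3 M, with medium-only controls, for 72 h. MTT then added for 4 h, formazan dissolved in DMSO and absorbance read at 540 nm.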
(Tetrazolium assays rely on reduction of a dye to a coloured formazan, in cell work by metabolically active cells.)

Data set [2] in a line: Toxicity in Kirsten virus transformed mouse KBALB cells at < 10 mM assessed as reduction of cell survival after 72 hrs by MTT assay. It counts as cell-based. The method in brief:
as §1

Data set [3] concerns EMT6. Description: Toxicity in mouse EMT6 cells at 1 mM assessed as reduction of cell survival after 72 hrs by MTT assay. The data set is classed as cell-based. The conditions noted are these: emt6, 72 h, 1000 µM. An outline of the steps:
as §1

Data set [4] concerns EMT6. In words: Toxicity in mouse EMT6 cells at < 10 mM assessed as reduction of cell survival after 72 hrs by MTT assay. The conditions noted are these: emt6, 72 h. The data set is classed as cell-based. An outline of the steps: as §1
A short description of data set [5]: Toxicity in Kirsten virus transformed mouse KBALB-STK cells at < 10 mM assessed as reduction of cell survival after 72 hrs by MTT assay. The data set is classed as cell-based. An outline of the steps:
as §1

The nature of data set [6]: Toxicity in human 143B-LTK cells at < 10 mM assessed as reduction of cell survival after 72 hrs by MTT assay. It counts as cell-based. An outline of the steps: as §1
A short description of data set [7]: Partition coefficient, log P by HPLC. The data set is classed as physicochemical. Particulars: octanol/water. The method in brief:
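Reverse-phase analytical HPLC with a gradient solvent system. Retention time compared with IAZA, FAZA and AZA standards, and P interpolated from a plot.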

Data set [8] relates to HCT-116. Description: Hypoxia radiosensitization activity in human HCT116 cells assessed as sensitizer enhancement ratio at 100 uM after 24 hrs by [60]Co X-ray source based clonogenic survival assay. The data set is classed as functional. An outline of the steps:
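HCT-116 cells pre-incubated 20 h, then exposed to 100 µM (from 10 mM stock in 95% ethanol) for 24 h. Hypoxic dishes degassed by six vacuum/N2 cycles, normoxic kept in air, then shaken 30 min. Irradiated with 60Co at 0–20 Gy. Cells replated and grown 10–14 days at 37 °C, colonies stained, surviving fractions counted, triplicate.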

Take `O=[N+]([O-])c1nccn1[C@H]1O[C@H](CO)[C@@H](O)[C@H]1F`: the Activity entry in data set [1], in data set [2], in data set [3], in data set [4], in data set [5] and in data set [6] was “Non-toxic” throughout. The same molecule yielded a logP in data set [7] of 1.08. The Ratio in data set [8] amounted to 1.4.

Turning to `O=[N+]([O-])c1nccn1[C@H]1O[C@H](CF)[C@@H](O)[C@@H]1O`, the logP in data set [7] came to 1.1. For the same molecule, the Ratio in data set [8] is listed as 1.25.
